Measured values taken from ChEMBL document CHEMBL1821598, “Synthesis, structure-activity relationship and biological evaluation of anticancer activity for novel N-substituted sophoridinic acid derivatives” (Bioorg Med Chem Lett, 2011).
Converted amounts (≈) assume the structure as drawn. The source made the active and inactive calls. The calls are words filed in the database; no cut-off is given here.

Columns and labels:
HepG2 [1] = assay: Inhibition of cell proliferation of human HepG2 cells at 30 ug/mL after 48 hrs by Sulforhodamine B assay; assay type: functional; conditions: HepG2, 48 h
In short: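 HepG2 cells exposed to test compounds at 30 μg/mL for 48 h. HCPT at 30 μg/mL was the positive control. Proliferation was read by SRB and reported as % inhibition. Values are mean ± SD of three separate experiments.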

[2] = biological target: T1, DNA topoisomerase 1 (Homo sapiens) (UniProt P11387); assay: Inhibition of DNA topoisomerase 1 using DNA substrate after 0.5 hrs by gel electrophoresis
T1 sequence (whole entry): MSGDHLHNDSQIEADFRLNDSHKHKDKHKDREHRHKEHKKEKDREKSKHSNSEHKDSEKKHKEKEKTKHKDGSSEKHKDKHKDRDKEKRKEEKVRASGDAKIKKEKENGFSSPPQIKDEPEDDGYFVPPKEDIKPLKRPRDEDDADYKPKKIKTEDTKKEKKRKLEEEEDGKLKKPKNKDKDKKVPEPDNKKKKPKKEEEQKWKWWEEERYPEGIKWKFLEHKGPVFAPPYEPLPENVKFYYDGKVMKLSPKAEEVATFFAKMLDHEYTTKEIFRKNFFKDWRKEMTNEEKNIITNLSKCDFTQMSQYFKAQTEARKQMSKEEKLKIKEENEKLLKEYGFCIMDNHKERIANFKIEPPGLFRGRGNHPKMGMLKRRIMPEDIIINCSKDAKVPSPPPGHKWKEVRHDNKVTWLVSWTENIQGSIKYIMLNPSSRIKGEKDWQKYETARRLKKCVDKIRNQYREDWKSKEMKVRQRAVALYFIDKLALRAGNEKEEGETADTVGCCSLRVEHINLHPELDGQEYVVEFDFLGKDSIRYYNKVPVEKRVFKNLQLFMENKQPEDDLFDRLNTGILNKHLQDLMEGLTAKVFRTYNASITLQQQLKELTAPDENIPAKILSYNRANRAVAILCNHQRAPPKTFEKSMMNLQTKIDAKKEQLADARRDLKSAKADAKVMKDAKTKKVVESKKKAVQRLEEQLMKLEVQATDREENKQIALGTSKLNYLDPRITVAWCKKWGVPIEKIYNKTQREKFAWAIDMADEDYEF
In short: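 Run over a range of concentrations, with HCPT as positive control.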

HepG2 [3] = assay: Cytotoxicity against human HepG2 cells after 48 hrs by Sulforhodamine B assay; assay type: functional, cell-based; conditions: for IC50: HepG2, 48 h
In short: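 HepG2 cells treated at a series of concentrations for 48 h. Cell death was read by sulforhodamine B staining.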

[4] = Inhibition of cell proliferation of human […] cells at 30 ug/mL after 48 hrs by Sulforhodamine B assay; assay type: functional
In short: (§1)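 Human tumor cell lines were treated at 30 μg/mL for 48 h. Antiproliferative activity was measured by SRB assay.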

A549 = assay: Inhibition of cell proliferation of human A549 cells at 30 ug/mL after 48 hrs by Sulforhodamine B assay; assay type: functional; conditions: A549, 48 h; in short: as §1
MCF7 = assay: Inhibition of cell proliferation of human MCF7 cells at 30 ug/mL after 48 hrs by Sulforhodamine B assay; assay type: functional; conditions: MCF7, 48 h; in short: as §1
HepG2 [5] = assay: Cell cycle arrest in human HepG2 cells assessed as accumulation at G0/G1 phase at 20 ug/mL after 4 hrs by flow cytometry (Rvb= 63.1%); assay type: functional
In short: (§2)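 HepG2 cells incubated with or without compound at 20 μg/mL for 4, 12 or 24 h. Cell cycle distribution (G0/G1, S, G2/M) was read from DNA content by flow cytometry. Untreated cells served as control.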

HepG2 [6] = assay: Cell cycle arrest in human HepG2 cells assessed as accumulation at G0/G1 phase at 20 ug/mL after 12 hrs by flow cytometry (Rvb= 63.1%); assay type: functional; in short: as §2
HepG2 [7] = assay: Cell cycle arrest in human HepG2 cells assessed as accumulation at G0/G1 phase at 20 ug/mL after 24 hrs by flow cytometry (Rvb= 63.1%); assay type: functional; in short: as §2
HepG2 [8] = assay: Cell cycle arrest in human HepG2 cells assessed as accumulation at S phase at 20 ug/mL after 4 hrs by flow cytometry (Rvb= 25.4%); assay type: functional; in short: as §2
HepG2 [9] = assay: Cell cycle arrest in human HepG2 cells assessed as accumulation at S phase at 20 ug/mL after 12 hrs by flow cytometry (Rvb= 25.4%); assay type: functional; in short: as §2
HepG2 [10] = assay: Cell cycle arrest in human HepG2 cells assessed as accumulation at S phase at 20 ug/mL after 24 hrs by flow cytometry (Rvb= 25.4%); assay type: functional; in short: as §2
HepG2 [11] = assay: Cell cycle arrest in human HepG2 cells assessed as accumulation at G2/M phase at 20 ug/mL after 4 hrs by flow cytometry (Rvb= 11.5%); assay type: functional; in short: as §2
HepG2 [12] = assay: Cell cycle arrest in human HepG2 cells assessed as accumulation at G2/M phase at 20 ug/mL after 12 hrs by flow cytometry (Rvb= 11.5%); assay type: functional; in short: as §2
HepG2 [13] = assay: Cell cycle arrest in human HepG2 cells assessed as accumulation at G2/M phase at 20 ug/mL after 24 hrs by flow cytometry (Rvb= 11.5%); assay type: functional; in short: as §2
HepG2 [14] = assay: Induction of apoptosis in human HepG2 cells assessed as disappearance of nuclear membrane and appearance of apoptotic body at 20 ug/mL after 48 hrs by microscopy relative to control; assay type: functional, cell-based
In short: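 HepG2 cells untreated or treated at 20 μg/mL for 48 h. Cells were harvested onto slides and examined by microscopy for apoptotic morphology.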

Structure (SMILES) | inhibition at 30 µg/mL (HepG2 [1]) [%] | further results
CCOC(=O)N1C[C@@H]2CCCN3CCC[C@@H]([C@H]23)[C@@H]1CCCC(=O)O | 19.9 | 
CC(=O)N1C[C@@H]2CCCN3CCC[C@@H]([C@H]23)[C@@H]1CCCC(=O)O | 11.2 | 
Cc1ccc(S(=O)(=O)N2C[C@@H]3CCCN4CCC[C@@H]([C@H]34)[C@@H]2CCCC(=O)O)cc1 | 13.4 | 
O=C(O)CCC[C@H]1[C@H]2CCCN3CCC[C@@H](CN1C(=O)c1ccc(F)cc1)[C@@H]23 | < 5 | 
COc1ccc(C(=O)N2C[C@@H]3CCCN4CCC[C@@H]([C@H]34)[C@@H]2CCCC(=O)O)cc1[N+](=O)[O-] | < 5 | 
Cc1ccc(CN2C[C@@H]3CCCN4CCC[C@@H]([C@H]34)[C@@H]2CCCC(=O)O)cc1 | < 5 | 
O=C(O)CCC[C@H]1[C@H]2CCCN3CCC[C@@H](CN1C(=O)c1ccc4c(c1)OCO4)[C@@H]23 | 11.4 | 
CC(Br)C(=O)N1C[C@@H]2CCCN3CCC[C@@H]([C@H]23)[C@@H]1CCCC(=O)O (stereo partly drawn) | 15.6 | 
O=C(O)CCC[C@H]1[C@H]2CCCN3CCC[C@@H](CN1S(=O)(=O)c1ccccc1)[C@@H]23 | < 5 | 
Cc1c(C(=O)N2C[C@@H]3CCCN4CCC[C@@H]([C@H]34)[C@@H]2CCCC(=O)O)cccc1[N+](=O)[O-] | 8.9 | 
Cc1ccc(C(=O)N2C[C@@H]3CCCN4CCC[C@@H]([C@H]34)[C@@H]2CCCC(=O)O)cc1 | 8.5 | 
COc1cc(C(=O)N2C[C@@H]3CCCN4CCC[C@@H]([C@H]34)[C@@H]2CCCC(=O)O)cc(OC)c1OC | 11.8 | 
O=C(O)CCC[C@H]1[C@H]2CCCN3CCC[C@@H](CN1C(=O)OCc1ccccc1)[C@@H]23 | 8.4 | 
O=C(O)CCC[C@H]1[C@H]2CCCN3CCC[C@@H](CN1C(=O)c1ccc(F)c([N+](=O)[O-])c1)[C@@H]23 | 7.7 | 
CC[C@@]1(O)C(=O)OCc2c1cc1n(c2=O)Cc2cc3cc(O)ccc3nc2-1 [HYDROXYCAMPTOTHECIN] | 92 | 
O=C1CCC[C@@H]2[C@H]3CCCN4CCC[C@H](CN12)[C@@H]34 [SOPHORIDINE] | 13.8 | inhibition [2]: Active
O=C(O)CCC[C@H]1[C@H]2CCCN3CCC[C@@H](CN1C(=O)CBr)[C@@H]23 | 88 | inhibition (HepG2 [3]): Dose-dependent effect; IC50 (HepG2 [3]): 15.4 µg/mL (≈ 39.8 µM); inhibition at 30 µg/mL [4]: 68%; inhibition at 30 µg/mL (A549): 40%; inhibition at 30 µg/mL (MCF7): 73.3%; Activity (HepG2 [5]): 50.4%; Activity (HepG2 [6]): 53.8%; Activity (HepG2 [7]): 47.7%; Activity (HepG2 [8]): 40.2%; Activity (HepG2 [9]): 38.3%; Activity (HepG2 [10]): 41.8%; Activity (HepG2 [11]): 9.43%; Activity (HepG2 [12]): 7.88%; Activity (HepG2 [13]): 10.4%; Activity (HepG2 [14]): Active; inhibition [2]: Active
COc1ccc(CN2C[C@@H]3CCCN4CCC[C@@H]([C@H]34)[C@@H]2CCCC(=O)O)cc1 | < 5 | 
COc1ccc(C(=O)N2C[C@@H]3CCCN4CCC[C@@H]([C@H]34)[C@@H]2CCCC(=O)O)cc1 | < 5 | 
O=C(O)CCC[C@@H]1NC[C@@H]2CCCN3CCC[C@H]1[C@H]23 [SOPHORIDINIC ACID] | 10.3 | 
O=C(O)CCC[C@H]1[C@H]2CCCN3CCC[C@@H](CN1C(=O)c1cccc([N+](=O)[O-])c1)[C@@H]23 | < 5 | 
CC(C)(C)C(=O)N1C[C@@H]2CCCN3CCC[C@@H]([C@H]23)[C@@H]1CCCC(=O)O | 41.1 | inhibition (HepG2 [3]): Dose-dependent effect; IC50 (HepG2 [3]): 43.6 µg/mL (≈ 124 µM)
O=C(O)CCC[C@H]1[C@H]2CCCN3CCC[C@@H](CN1C(=O)c1ccccc1)[C@@H]23 | < 5 | 
COC(=O)N1C[C@@H]2CCCN3CCC[C@@H]([C@H]23)[C@@H]1CCCC(=O)O | 7.8 | 
